Publication PMC12214485 (Scientific Reports, 2025)

Assay: DPPH free radical scavenging assay
Outline: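 Each well held test compound and DPPH (added as 150 µM solution, half the well volume), made up with methanol. Incubated 30 min at room temperature, then absorbance read at 517 nm. Percent inhibition was calculated from blank and sample absorbances. Ascorbic acid served as reference. Three independent experiments were run, each in triplicate.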

O=C1O[C@H]([C@@H](O)CO)C(O)=C1O [Vitamin C, Ascorbic acid]
antioxidant activity: 95.1571 ± 0.057 µg/mL
